Values after ≈ are worked out from the molar mass of the structure shown.
Tests used:
[1] = molecular target: Phosphatidylinositol 4,5-bisphosphate 3-kinase catalytic subunit gamma isoform (Homo sapiens, UniProt P48736); experiment: Inhibition of human recombinant PI3Kgamma assessed as depletion of ATP substrate by Ultra Glo luciferase assay
Outline: (§1)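 Enzyme IC50s are reported as the geometric mean of 3 or more values.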

Mus musculus [2] = experiment: Inhibition of Akt phosphorylation in SCID mouse xenografted with PTEN-null human PC3 cells at 100 mg/kg, po measured after 4 hrs; format: functional; details: PC-3, 4 h
Outline: (§2)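 SCID mice carrying PTEN-null PC3 prostate xenografts received a single oral dose as a suspension (50, 100 or 200 mg/kg).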

[3] = Ratio of total plasma concentration in PTEN-null human PC3 cells xenografted in SCID mouse at 100 mg/kg, po single dose at 8 hrs to IC50 for PI3Kbeta in human MAD-MB-468 cells; set-up: species or system PC-3
[4] = molecular target: T1, Phosphatidylinositol 4,5-bisphosphate 3-kinase catalytic subunit delta isoform (Homo sapiens, UniProt O00329); experiment: Inhibition of human recombinant PI3Kdelta assessed as depletion of ATP substrate by Ultra Glo luciferase assay; outline: as §1
T1 sequence (O00329 whole entry): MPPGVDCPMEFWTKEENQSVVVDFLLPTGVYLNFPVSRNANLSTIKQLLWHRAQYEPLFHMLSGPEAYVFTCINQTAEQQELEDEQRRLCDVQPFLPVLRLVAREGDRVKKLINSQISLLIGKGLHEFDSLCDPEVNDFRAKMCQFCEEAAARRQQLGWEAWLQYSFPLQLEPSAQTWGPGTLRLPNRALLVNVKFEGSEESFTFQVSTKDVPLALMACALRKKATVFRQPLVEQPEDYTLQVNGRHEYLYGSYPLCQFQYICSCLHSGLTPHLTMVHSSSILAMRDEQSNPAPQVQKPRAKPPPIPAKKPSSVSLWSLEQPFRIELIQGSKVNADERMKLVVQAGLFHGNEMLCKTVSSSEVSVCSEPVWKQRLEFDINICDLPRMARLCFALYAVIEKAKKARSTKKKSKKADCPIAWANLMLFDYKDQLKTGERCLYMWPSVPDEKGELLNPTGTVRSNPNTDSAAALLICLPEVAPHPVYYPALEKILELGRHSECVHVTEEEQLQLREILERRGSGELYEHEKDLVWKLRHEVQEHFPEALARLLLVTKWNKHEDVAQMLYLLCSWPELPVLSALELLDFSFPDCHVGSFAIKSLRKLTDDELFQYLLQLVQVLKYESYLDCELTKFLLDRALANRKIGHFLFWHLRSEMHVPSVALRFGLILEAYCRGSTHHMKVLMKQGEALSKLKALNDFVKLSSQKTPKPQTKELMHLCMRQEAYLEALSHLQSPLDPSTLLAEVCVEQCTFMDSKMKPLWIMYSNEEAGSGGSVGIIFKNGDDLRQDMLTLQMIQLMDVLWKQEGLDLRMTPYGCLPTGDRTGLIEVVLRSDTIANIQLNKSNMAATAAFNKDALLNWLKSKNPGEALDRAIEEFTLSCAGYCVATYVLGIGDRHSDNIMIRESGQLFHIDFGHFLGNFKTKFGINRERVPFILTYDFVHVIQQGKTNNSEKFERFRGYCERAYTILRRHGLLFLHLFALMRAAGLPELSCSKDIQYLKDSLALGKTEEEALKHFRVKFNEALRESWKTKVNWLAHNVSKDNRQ

[5] = Ratio of total plasma concentration in PTEN-null human PC3 cells xenografted in SCID mouse at 100 mg/kg, po single dose at 1 hrs to IC50 for PI3Kbeta in human MAD-MB-468 cells; set-up: species or system PC-3
[6] = Total plasma concentration in SCID mouse xenografted with PTEN-null human PC3 cells at 100 mg/kg, po measured after 8 hrs; format: ADME, organism-based, PC-3; set-up: dose 100 mg/kg, route oral
Outline: (§3)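 Total plasma concentration was measured in SCID mice carrying PC3 xenografts after a single oral dose given as a suspension (50, 100 or 200 mg/kg). Samples were taken at 0.5 to 8 h.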

[7] = Fraction unbound in mouse plasma; format: ADME, cell-free
Outline: (§4)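 Protein binding was measured in nude mouse plasma and in human plasma and is expressed as fraction unbound (%).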

[8] = Clearance in mouse plasma at 5 umol/kg, iv and 30 umol/kg, po; format: ADME, organism-based
Outline: (§5)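 […] mice were dosed at 5 µmol/kg i.v. and 30 µmol/kg p.o. Clearance is given in mL/min/kg and oral bioavailability in %.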

[9] = Intrinsic clearance in human hepatocytes measured per 10^6 cells; format: ADME, cell-based, Hepatocyte; details: read-out: CLH
Outline: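 Intrinsic clearance was measured in human hepatocytes and is expressed in µL/min/10^6 cells.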

Mus musculus [10] = experiment: Inhibition of Akt phosphorylation in SCID mouse xenografted with PTEN-null human PC3 cells at 100 mg/kg, po measured after 8 hrs; format: functional; details: PC-3, 8 h; outline: as §2
[11] = Fraction unbound in human plasma; format: ADME, cell-free; outline: as §4
[12] = molecular target: T2, Phosphatidylinositol 4,5-bisphosphate 3-kinase catalytic subunit beta isoform (Homo sapiens, UniProt P42338); experiment: Inhibition of human recombinant PI3Kbeta assessed as depletion of ATP substrate by Ultra Glo luciferase assay; outline: as §1
T2 sequence (P42338 whole entry, canonical isoform): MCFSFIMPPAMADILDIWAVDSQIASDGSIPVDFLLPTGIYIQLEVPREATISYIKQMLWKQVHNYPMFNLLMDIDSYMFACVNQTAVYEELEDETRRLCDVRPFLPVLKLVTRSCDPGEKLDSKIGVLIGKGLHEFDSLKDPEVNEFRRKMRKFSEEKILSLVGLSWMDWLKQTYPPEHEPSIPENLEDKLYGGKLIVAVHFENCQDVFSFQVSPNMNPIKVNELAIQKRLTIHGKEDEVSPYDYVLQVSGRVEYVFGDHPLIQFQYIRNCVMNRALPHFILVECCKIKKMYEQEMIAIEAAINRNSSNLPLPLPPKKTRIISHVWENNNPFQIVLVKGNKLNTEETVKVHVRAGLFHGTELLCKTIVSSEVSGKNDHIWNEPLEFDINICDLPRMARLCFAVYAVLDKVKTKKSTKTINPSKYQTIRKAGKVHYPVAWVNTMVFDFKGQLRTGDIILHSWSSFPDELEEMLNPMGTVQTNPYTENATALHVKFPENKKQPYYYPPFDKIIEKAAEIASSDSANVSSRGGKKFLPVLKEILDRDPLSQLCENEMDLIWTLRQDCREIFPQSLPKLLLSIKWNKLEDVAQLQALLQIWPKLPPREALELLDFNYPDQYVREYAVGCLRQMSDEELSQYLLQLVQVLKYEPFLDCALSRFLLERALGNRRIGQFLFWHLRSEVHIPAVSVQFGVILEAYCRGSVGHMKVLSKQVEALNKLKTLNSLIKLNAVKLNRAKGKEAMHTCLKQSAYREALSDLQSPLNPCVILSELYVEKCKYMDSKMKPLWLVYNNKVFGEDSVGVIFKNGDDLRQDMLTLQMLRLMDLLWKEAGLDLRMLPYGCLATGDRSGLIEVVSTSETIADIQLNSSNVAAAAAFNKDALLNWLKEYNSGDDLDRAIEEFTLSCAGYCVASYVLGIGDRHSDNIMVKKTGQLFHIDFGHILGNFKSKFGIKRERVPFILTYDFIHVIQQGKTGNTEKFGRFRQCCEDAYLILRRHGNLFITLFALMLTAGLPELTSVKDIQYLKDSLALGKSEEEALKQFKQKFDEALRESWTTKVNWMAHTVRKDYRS

[13] = Solubility of the compound in phosphate buffer at pH 7.4; format: physicochemical
Outline: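 Solubility was measured from solid material in phosphate buffer at pH 7.4.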

Mus musculus [14] = experiment: Inhibition of Akt phosphorylation in SCID mouse xenografted with PTEN-null human PC3 cells at 100 mg/kg, po measured after 1 hr; format: functional; details: PC-3, 1 h; outline: as §2
[15] = molecular target: T3, Phosphatidylinositol 4,5-bisphosphate 3-kinase catalytic subunit alpha isoform (Homo sapiens, UniProt P42336); experiment: Inhibition of PI3Kalpha in human BT474 cells assessed as inhibition of […] Akt phosphorylation after 2 hrs by fluorescence assay; format: cell-based, BT-474
T3 sequence (P42336 whole entry, canonical isoform): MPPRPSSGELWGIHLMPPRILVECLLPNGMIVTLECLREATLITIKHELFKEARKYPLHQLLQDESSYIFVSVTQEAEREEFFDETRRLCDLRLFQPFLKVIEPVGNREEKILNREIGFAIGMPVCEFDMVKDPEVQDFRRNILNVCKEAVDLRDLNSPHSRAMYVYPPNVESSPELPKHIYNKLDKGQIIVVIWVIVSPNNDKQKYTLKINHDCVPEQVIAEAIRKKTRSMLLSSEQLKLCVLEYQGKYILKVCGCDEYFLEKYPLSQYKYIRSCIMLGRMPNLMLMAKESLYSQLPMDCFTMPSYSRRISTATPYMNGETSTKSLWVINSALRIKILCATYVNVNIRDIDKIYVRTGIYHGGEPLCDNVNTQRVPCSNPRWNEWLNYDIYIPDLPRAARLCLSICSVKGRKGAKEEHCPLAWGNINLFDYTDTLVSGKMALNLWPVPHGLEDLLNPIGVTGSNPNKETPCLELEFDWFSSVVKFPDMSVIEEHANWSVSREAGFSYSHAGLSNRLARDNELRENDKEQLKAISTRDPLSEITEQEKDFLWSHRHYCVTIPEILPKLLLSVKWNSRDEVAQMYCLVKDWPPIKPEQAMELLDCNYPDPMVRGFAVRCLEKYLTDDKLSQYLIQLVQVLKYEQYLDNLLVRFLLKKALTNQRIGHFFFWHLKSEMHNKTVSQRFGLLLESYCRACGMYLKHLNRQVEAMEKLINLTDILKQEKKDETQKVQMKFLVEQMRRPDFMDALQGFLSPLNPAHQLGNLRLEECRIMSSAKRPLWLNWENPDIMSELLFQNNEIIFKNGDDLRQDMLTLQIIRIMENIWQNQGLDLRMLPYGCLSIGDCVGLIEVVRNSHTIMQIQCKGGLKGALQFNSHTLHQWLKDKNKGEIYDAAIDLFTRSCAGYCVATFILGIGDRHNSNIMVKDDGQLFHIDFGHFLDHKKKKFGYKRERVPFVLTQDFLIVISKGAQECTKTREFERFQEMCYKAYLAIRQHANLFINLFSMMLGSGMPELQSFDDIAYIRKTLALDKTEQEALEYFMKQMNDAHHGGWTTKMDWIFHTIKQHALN
Outline: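 BT474 cells were seeded in DMEM with 10% FCS and 1% glutamine and left to adhere overnight, then treated with compound in DMSO for 2 h at 37 °C and 5% CO2. Cells were lysed with a phosphatase/protease-inhibitor buffer. Lysate was captured on anti-total-Akt plates, probed with anti-phospho-Akt Thr308 and an HRP secondary, and read by fluorescence (ex 325/em 420 nm). Values are the geometric mean of ≥2 determinations.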

[16] = Bioavailability in mouse plasma at 5 umol/kg, iv and 30 umol/kg, po; format: ADME, organism-based; outline: as §5
[17] = molecular target: T2, Phosphatidylinositol 4,5-bisphosphate 3-kinase catalytic subunit beta isoform; experiment: Inhibition of PI3Kbeta in human MAD-MB-468 cells assessed as inhibition of Ser473 Akt phosphorylation by cellular potency assay
[18] = Ratio of total plasma concentration in PTEN-null human PC3 cells xenografted in SCID mouse at 100 mg/kg, po single dose at 4 hrs to IC50 for PI3Kbeta in human MAD-MB-468 cells; set-up: species or system PC-3
[19] = Buffer/octanol partition coefficient, log D of the compound at pH 7.4 by shake flask method; format: physicochemical
Outline: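 LogD at pH 7.4 was measured by shake-flask with a buffer/octanol volume ratio of 100:1.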

[20] = Apparent permeability from apical (pH 6.5) to […] of human Caco2 cells; format: ADME, cell-based; details: Caco-2, pH 6.5
[21] = Total plasma concentration in SCID mouse xenografted with PTEN-null human PC3 cells at 100 mg/kg, po measured after 4 hrs; format: ADME, organism-based, PC-3; set-up: dose 100 mg/kg, route oral; outline: as §3
[22] = Total plasma concentration in SCID mouse xenografted with PTEN-null human PC3 cells at 100 mg/kg, po measured after 1 hr; format: ADME, organism-based, PC-3; set-up: dose 100 mg/kg, route oral; outline: as §3
[23] = molecular target: T3, Phosphatidylinositol 4,5-bisphosphate 3-kinase catalytic subunit alpha isoform; experiment: Inhibition of human recombinant PI3Kalpha assessed as depletion of ATP substrate by Ultra Glo luciferase assay; outline: as §1

Chain of Phosphatidylinositol 4,5-bisphosphate 3-kinase catalytic subunit gamma isoform (P48736 whole entry, canonical isoform): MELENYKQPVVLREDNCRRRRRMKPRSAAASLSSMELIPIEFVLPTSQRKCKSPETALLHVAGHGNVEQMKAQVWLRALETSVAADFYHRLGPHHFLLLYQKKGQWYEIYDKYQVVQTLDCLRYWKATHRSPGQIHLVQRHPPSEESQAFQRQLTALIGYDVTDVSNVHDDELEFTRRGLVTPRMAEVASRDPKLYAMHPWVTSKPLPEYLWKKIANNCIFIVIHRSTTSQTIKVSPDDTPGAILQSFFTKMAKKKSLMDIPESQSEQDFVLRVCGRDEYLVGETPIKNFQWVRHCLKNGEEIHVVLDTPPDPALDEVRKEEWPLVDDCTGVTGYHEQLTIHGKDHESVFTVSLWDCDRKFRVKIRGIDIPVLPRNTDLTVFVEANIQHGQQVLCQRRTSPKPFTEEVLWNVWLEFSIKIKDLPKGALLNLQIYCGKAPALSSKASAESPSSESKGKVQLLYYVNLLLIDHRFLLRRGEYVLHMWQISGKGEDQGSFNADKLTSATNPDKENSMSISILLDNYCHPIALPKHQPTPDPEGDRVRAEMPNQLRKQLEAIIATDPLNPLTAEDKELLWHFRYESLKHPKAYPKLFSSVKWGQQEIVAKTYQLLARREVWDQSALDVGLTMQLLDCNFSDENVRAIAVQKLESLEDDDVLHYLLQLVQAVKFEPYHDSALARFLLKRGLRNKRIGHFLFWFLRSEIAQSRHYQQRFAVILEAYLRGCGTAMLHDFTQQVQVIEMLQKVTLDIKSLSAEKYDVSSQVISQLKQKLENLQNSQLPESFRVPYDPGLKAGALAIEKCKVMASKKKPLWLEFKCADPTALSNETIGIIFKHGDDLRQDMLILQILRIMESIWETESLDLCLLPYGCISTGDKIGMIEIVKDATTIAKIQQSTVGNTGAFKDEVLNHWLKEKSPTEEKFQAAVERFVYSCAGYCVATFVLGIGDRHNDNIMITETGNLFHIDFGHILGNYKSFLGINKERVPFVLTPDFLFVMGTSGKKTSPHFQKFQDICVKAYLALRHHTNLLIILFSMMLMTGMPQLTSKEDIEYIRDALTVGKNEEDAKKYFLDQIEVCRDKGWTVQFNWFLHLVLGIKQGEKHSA

Structure (SMILES): C[C@@H](Nc1cc(F)cc(F)c1)c1cc(C(=O)N(C)C)cn2c(=O)cc(N3CCOCC3)nc12
- IC50 [1]: 510 nM
- inhibition in vivo at 100 mg/kg (Mus musculus [2]): 80%
- Ratio [3]: 41
- IC50 [4]: 32 nM
- Ratio [5]: 204
- concentration at 8 h [6]: 2.6 µM
- fraction unbound [7]: 0.047
- clearance [8]: 82 mL/min/kg
- hepatocyte CLint [9]: 11 µL/min/1e6 cells
- inhibition in vivo at 100 mg/kg (Mus musculus [10]): 56%
- fraction unbound [11]: 0.12
- IC50 [12]: 5 nM
- solubility [13]: 15 µM (≈ 6.86 µg/mL)
- inhibition in vivo at 100 mg/kg (Mus musculus [14]): 92%
- IC50 [15]: 1200 nM
- bioavailability [16]: 31%
- IC50 [17]: 3 nM
- Ratio [18]: 106
- logD [19]: 3
- Papp A→B [20]: 50 ×10⁻⁶ cm/s
- concentration at 4 h [21]: 6.8 µM
- concentration at 1 h [22]: 13 µM
- IC50 [23]: 75 nM

Source: ChEMBL document CHEMBL3351561, “Discovery of 9-(1-anilinoethyl)-2-morpholino-4-oxo-pyrido[1,2-a]pyrimidine-7-carboxamides as PI3Kβ/δ inhibitors for the treatment of PTEN-deficient tumours” (Bioorg Med Chem Lett, 2014)
